Reference: the RNAGym collection of RNA variant scans (doi:10.1126/science.aae0568)
This sample holds only a part of the variants without activity.

B1: tRNA (parent)
chain: GUUCCGUUGGCGUAAUGGUAACGCGUCUCCCUCCUAAGGAGAAGACUGCGGGUUCGAGUCCCGUACGGAACG

Variants of: B1
Experiment: yeast fitness relative to wild type (ratio to wild type); higher = fitter; tRNA-Arg(CCU), competitive growth, 37 C, YPD
In short: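 Start and end populations of a pooled competition were compared by 100-nucleotide paired-end sequencing of gene amplicons. The Saccharomyces cerevisiae strains carried tRNA-Arg(CCU) gene variants at the native genomic locus, synthesised with a 3% per-site mutation rate at 69 sites, and competed in YPD at 37°C for 24 hours in six parallel replicates. Darwinian fitness relative to wild type was based on the change in genotype frequencies. Genotypes required ≥ 100 starting reads, and estimates < 0.5 were set to 0.5.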

Variant	yeast fitness
G23A A43G	0.684
G23A A43U	0.699
G23A G38A G39C G50A G56C	≤ 0.5
G23A A37C C49U C62U A70G	≤ 0.5
G23C C24A C30G A37C A45U G68C	≤ 0.5
G23C C24G C34G C61U	≤ 0.5
G23A C31U C33G	0.523
G23C C49U	0.71
G23C A40G	0.639
G23A A57C A65U	≤ 0.5
G23A A43G U64C	≤ 0.5
G23C C24G G50A	0.585
G23A C33G A43G A69C	≤ 0.5
G23C C29A G38A	≤ 0.5
G23C C31A C49A	0.758
C22U U35A G52A	≤ 0.5
G23C C31G G38C	≤ 0.5
G23C C27A A45G G51C G68A	0.701
G23A C30U U54C	0.528
G23A C34G	0.582
G23A C27U A45U	0.668
C22U U35C A69C	0.565
G23C C49G A70C	≤ 0.5
G23A C27U C34U A45C A65C	0.532

Variant	yeast fitness
G23C C30G C49U A65C	≤ 0.5
G23A G38C A40C A43C	≤ 0.5
G23C C60A	0.72
C22U U35C C49U U53A	≤ 0.5
G23C A65G A69U	0.524
G23A C30A A37G C66U	0.539
G23C A42C	0.721
G23C C55U	≤ 0.5
G23A C55A C61A	0.568
C22U U32C C46G U53G G68C	0.544
G23C C27A G56A A57U A69U	≤ 0.5
G23A C55U G63C	≤ 0.5
G23C C29G C33U C46U C55U	≤ 0.5
G23A C27G C29U G56A	≤ 0.5
G23A A40U C49U C60A G63A	≤ 0.5
G23A A65U	0.916
G23A A65C	0.816
G23A A65G	0.907
G23A G39C A40G	≤ 0.5
G23A C30U C33A G41C A42U	0.555
G23A C31U A69U	0.675
G23C C33G A42U C66A	0.643
G23A C33G U35G	≤ 0.5
G23A C24U U35A C60A A69C	0.607

Variant	yeast fitness
G23A G67C	0.86
G23A G67A	0.841
G23A C30G A42G	0.524
G23A C31A	0.644
G23C C30A C46A	≤ 0.5
G23C C27G U53C C62A	0.619
G23A C34A G52C G63C	≤ 0.5
G23C A43U G56A	0.628
G23A G38A A69C	≤ 0.5
G23A G39C C49A	≤ 0.5
C22U U28C C61A C62U	≤ 0.5
G23A C33U C34U A40U	≤ 0.5
C22U U32C A65C	0.701
G23A C30A	0.792
G23C C29G A43U G50A	0.702
C22U U47C	0.857
C22U U47A	0.77
G23A C30A A37G	≤ 0.5
G23C A42U A43G	≤ 0.5
G23A C24G G25A G48A	≤ 0.5
C22U U32C C46U U54G A70U	0.655
G23A U64G	0.717
C22U U32A C34U C66U	≤ 0.5
G23C C27G U53C C61A G68A	≤ 0.5

Variant	yeast fitness
G23A C29G A65G	≤ 0.5
G23A C30U C55A G68C	≤ 0.5
G23A G25A A40U C61U	≤ 0.5
C22U U47C G51C	0.54
C22U U32C C33G C55G	≤ 0.5
G23A G41C	0.803
G23A C29G A45U C60G C61U A69G	0.59
G23A G39C A40U G68A	≤ 0.5
G23C A37G G44C A45C G50A C55G C66A	≤ 0.5
C22U U47C G52A	≤ 0.5
G23A C30A C55U	≤ 0.5
G23C C24U U59A	≤ 0.5
C22U U32G C34U A40G C66U	0.647
G23C C24G C33G A40U C49A	≤ 0.5
G23A U35G A70C	≤ 0.5
G23A C33G A43C	≤ 0.5
G23A A42G G51A C61U	≤ 0.5
G23C C34U A36U C55A	0.581
G23A C30U A70C	≤ 0.5
G23A G50A	0.819
G23A G50C	0.58
G23C A45C C66G	≤ 0.5
G23C C34U A36U C49A C66U	≤ 0.5
G23A G38A C55U	≤ 0.5

Variant	yeast fitness
G23A A43G A70U	0.648
G23A A36U G39C	0.518
G23C C31A	0.633
G23C C31G	0.654
G23C A37U U47C U54C C66U	≤ 0.5
G23A C30U C49A A57U A70C	≤ 0.5
G23C C31A A36U A70C	0.557
G23C A65C	0.619
G23C A65G	0.587
G23A C31U G48C C55G A69U	≤ 0.5
G23C C30G A65C	≤ 0.5
G23A C30U U53A	≤ 0.5
G23C A37U U47C C60G C66U	≤ 0.5
G23A C27A U54A G56A C66G	≤ 0.5
G23C C55G G67A	0.526
G23C C27G A45G G52A C66A	0.634
G23A U47A G58C	0.596
G23C C33U A42G A43C U64A C66A A69C A70C	≤ 0.5
G23A G38C	0.599
G23A G38A	0.643
G23C C30G C62U	≤ 0.5
G23C A42C U47A C49G	≤ 0.5
G23C A37C C46G C66U	≤ 0.5
G23A C29U	0.923

Variant	yeast fitness
G23A C29G	0.625
G23A C29A	0.536
G23A C27U C34U A45C	≤ 0.5
G23C A57G	0.677
G23C C24G	0.783
G23C C24U	0.61
G23A C29U C30A	0.565
G23A C33G C46G C66A	0.529
G23A G39C A69U	≤ 0.5
G23A G63A A65G	0.524
G23A A69C	0.793
G23A A69U	0.726
G23A U26G C61U A69C	0.793
G23A U54A	0.605
G23A U54C	0.533
G23A C30U C55U G67C	≤ 0.5
G23C A42G G67A	≤ 0.5
G23A C27U C60G	0.525
G23A A37G G68A	0.682
G23C C29G A43U G50A G68U	≤ 0.5
G23A C24A C31A A36G	≤ 0.5
G23C C49U C55G	≤ 0.5
G23C A45C	0.554
G23C A45G	0.773

Variant	yeast fitness
G23A C34U A43U G44C	≤ 0.5
G23C C49G C62U	≤ 0.5
G23C C24G C34G U64A	≤ 0.5
G23C C33U A43U A45C	≤ 0.5
G23C C29G A43U G50A A57G	≤ 0.5
G23A A70C	0.74
G23A C33G	≤ 0.5
G23A C33U	0.547
C22U U32G C34U A40G A42G C66U	0.561
G23C C49U G52C C60U C61G	≤ 0.5
G23C C30U C46U	≤ 0.5
G23A U35G G58A	≤ 0.5
G23C C29A A45U	≤ 0.5
G23A C30U G48A C55A	≤ 0.5
G23C C31U C49U	0.58
G23A U32C A42G U54G C62U	≤ 0.5
G23A C31U C33G G63U	≤ 0.5
G23C C33A A36U	0.529
G23A G56A	0.924
G23A G56C	0.65
G23A C46G	0.683
G23C C24A C49A U54C	0.655
G23C C30G A70G	≤ 0.5
